FGF22 binding: FGF22 (human) thermal shift binding | Q9HCT0 | recombinant FGF22 thermal shift, SYPRO orange fluorescence; percent of sucrose octasulfate shift, DMSO zero | hit rate 1.5% among 340,000 | activity (Tm shift, normalised), % at 9.99 µM;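 active means mean Tm shift, scaled 0 neutral to 100 positive control, at about 1.3% or above, every replicate too, limit read from the data; inconclusive means no clear call, values can overlap the other calls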
ERp5 block: inhibitors of human ERp5; hit rate 0.05% among 350,000; ERp5 insulin aggregation, absorbance 650 nm, 90 min; Q15084; inhibition, % at 9.99 µM;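 active means mean replicate inhibition above about 25%, with every replicate also reaching it, limit read from the data, passing the limit was not always enough; inconclusive means only one of those two criteria met; inactive means neither criterion met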
Target sequence (Q15084 whole entry, looked up): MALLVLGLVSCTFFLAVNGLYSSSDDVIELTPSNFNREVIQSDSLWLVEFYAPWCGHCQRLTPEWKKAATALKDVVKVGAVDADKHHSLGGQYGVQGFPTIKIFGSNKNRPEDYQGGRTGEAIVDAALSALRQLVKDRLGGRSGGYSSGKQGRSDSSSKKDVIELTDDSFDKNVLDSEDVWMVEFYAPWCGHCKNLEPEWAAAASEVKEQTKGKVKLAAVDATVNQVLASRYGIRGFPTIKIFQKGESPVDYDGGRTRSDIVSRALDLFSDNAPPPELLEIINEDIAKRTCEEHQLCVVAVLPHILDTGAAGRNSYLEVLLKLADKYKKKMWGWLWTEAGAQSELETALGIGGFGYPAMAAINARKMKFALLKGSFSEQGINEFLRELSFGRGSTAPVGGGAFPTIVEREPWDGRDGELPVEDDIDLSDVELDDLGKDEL
S100A4 inh HTS: inhibitors of human S100A4 binding to myosin IIA peptide. S100A4/TAMRA-MyoIIA peptide fluorescence polarization. inhibition, % at 10.7 µM. hit rate 0.14% among 360,000;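 active means mean inhibition of at least 70% across replicates, with every replicate also reaching that level; inconclusive means mean inhibition reaches 70% but some replicates fall short; inactive means mean inhibition below 70%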
Target sequence (P26447 whole entry, looked up): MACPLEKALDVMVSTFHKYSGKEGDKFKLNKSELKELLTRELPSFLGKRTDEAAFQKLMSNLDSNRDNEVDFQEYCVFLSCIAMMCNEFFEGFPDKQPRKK
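Compound dosing: one dose per compound; test system: human S100A4 monomer with TAMRA-labelled myosin IIA peptide; probe or stimulus: TAMRA-labelled myosin IIA heavy-chain peptide probe, 5 nM; medium: HEPES buffer with Ca2+, pH 7.2; schedule: 5 min incubation before reading; benchmarks: neutral control DMSO, positive control TFP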
PDI inh: inhibitors of human protein disulfide isomerase | P07237 | PDI insulin aggregation turbidity, A650, 90 min | inhibition, % at 10 µM | hit rate 0.052% among 350,000 | AID 588391;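 active means mean inhibition across replicates of 30% or more, whatever share of single replicates reach that level; inconclusive means mean inhibition below 30% while every single replicate reaches 30%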
ERAP1 inh: inhibitors of human ERAP1 aminopeptidase; Q9NZ08; recombinant ERAP1, Leu-AMC fluorescence, 60 min; inhibition, % at 10.7 µM; hit rate 0.15% among 340,000; AID 652197;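 active means mean replicate inhibition of at least 30%, or all replicates individually reaching that 30% level; inactive means mean below 30% and not every replicate reaching it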
Large screens that a line does not name were inactive; ! = repeats disagree. The full list was thinned out, with hits kept by preference.

COc1ccc2c3c([nH]c2c1)[C@@H](CO)N(CC1CCCC1)CC31CN(C)C1	none (no result: PDI inh)
CN1CCN(C(=O)/C(=C\c2cccnc2)NC(=O)c2cccc(Br)c2)CC1	FGF22 binding 1.4
CCNC(=O)C1(C)CCN(Cc2ccc(C(F)(F)F)cc2)C1 (configuration not stated)	none
N/C(=N\OC(=O)c1ccco1)c1ccccn1	FGF22 binding 43
COc1ccccc1OCC(=O)Nc1nnc(-c2ccco2)s1	none (no result: FGF22 binding, ERp5 block, S100A4 inh HTS, ERAP1 inh)
CCC1=[N+](C)c2cccc3cccc(c23)N1C	ERAP1 inh 36.3
O=C(c1cccc(Br)c1)N1CCN(c2cnn(-c3ccccc3)c(=O)c2Cl)CC1	none
COCCNC(=O)C(c1ccc(C)o1)N(CCOC)C(=O)Cn1nnc2ccccc21 (configuration not stated)	FGF22 binding 44
CCC(=O)N1[C@H](CO)[C@@H]2c3ccccc3N(C(=O)c3ccccc3F)C[C@@H]21	none (no result: PDI inh)
Cc1cc(C)n(-c2nc3ccccc3n3c(C)nnc23)n1	none
CCC(=O)NCCCNc1nc2c(C)cccc2cc1C#N	FGF22 binding 43
S=C(Nc1ccc(Nc2ccccc2)cc1)N1CCN(c2ncccn2)CC1	FGF22 binding 43
CNC[C@@H]1Oc2c(NS(C)(=O)=O)cccc2C(=O)N([C@@H](C)CO)C[C@@H]1C	none (no result: PDI inh)
O=C(Nc1ccccc1C(F)(F)F)N1CCCC(O)C1 (configuration not stated)	none (no result: FGF22 binding, ERp5 block, S100A4 inh HTS, ERAP1 inh)
Cc1ccc(NC(=O)CN(C)C(=O)COc2ccc(C(=O)c3ccc(F)cc3)cc2)cc1	FGF22 binding 43.7
Cc1c(Nc2ccc(C=O)cc2)c(=O)n(-c2ccccc2)n1C	FGF22 binding 43
COc1ccc(S(=O)(=O)N(C)C[C@H]2Oc3ncc(-c4ccncc4)cc3C(=O)N([C@@H](C)CO)C[C@H]2C)cc1	S100A4 inh HTS 90 (no result: PDI inh)
CCCCNC(=S)NNC(=O)c1c(C)nc2ccccn12	none
CCOC(=O)c1c(NC(=O)CSc2ncccn2)sc(C(=O)NC)c1C	none
COC(=O)C1=C(C)NC(C)=C(C(=O)OC)C1C(=O)OCC(=O)N1c2ccccc2CC1C (configuration not stated)	ERAP1 inh 48
OCCC1CN(Cc2nc3c(s2)CCCC3)CCN1CCc1ccccc1 (configuration not stated)	FGF22 binding 44
O=C(CNC(=O)C1CCCCC1)OCc1cc(=O)oc2ccc3ccccc3c12	none (no result: FGF22 binding, ERp5 block, S100A4 inh HTS, ERAP1 inh)
CCCCCCCCOC(=O)C[N+](C)(C)C/C=C(/C)Cl	none
CC1=CC(=O)[C@@H](O)[C@@H](c2ccccc2Br)N1C	none
O=C(CN1CCCCC1)Nc1ccc(S(=O)(=O)c2ccc(NC(=O)CN3CCCCC3)cc2)cc1	FGF22 binding 44
O=C(Nc1ccc(-c2nnc3n2CCCCC3)cc1)c1cc2ccccc2o1	FGF22 binding 44
CCCCCC[N+](C)(C)CCSSCC[N+](C)(C)CCCCCC	none (no result: ERAP1 inh)
C[C@@H]1CN([C@@H](C)CO)C(=O)c2cc(NS(=O)(=O)c3cn(C)cn3)ccc2O[C@@H](C)CCCCO[C@@H]1CN(C)CC1CCCCC1	none (no result: PDI inh)
CCC(C)NC(=O)C(=O)NC1CCCC1 (configuration not stated)	FGF22 binding 44
Cc1cc(C)n2cc(CSc3ncn[nH]3)nc2n1	FGF22 binding 43
COC(=O)[C@@H]1CCCN1C(=O)CCc1nnc(CCC2CCCCC2)o1	FGF22 binding 43.1
CC[N+]1=C(C)C(C)(C)c2cc(C)ccc21	S100A4 inh HTS 182.5
O=C(OCc1ccc(Cl)cc1)c1cnccn1	none (no result: FGF22 binding, ERp5 block, S100A4 inh HTS, ERAP1 inh)
COCCN(C(=O)C1CCN(C(=O)c2ccccc2C)CC1)c1c(N)n(CC(C)C)c(=O)[nH]c1=O	ERAP1 inh 91
Cc1nn(-c2ccc([N+](=O)[O-])cc2)c2c1C(c1ccc(OC(F)F)cc1)N1C(=N2)C(=O)Nc2ccccc21 (configuration not stated)	FGF22 binding 43
CC1(C)c2ccccc2N(CC(N)=O)C12C=Cc1ccccc1O2 (configuration not stated)	none
O=C(N/C(=C\c1cccnc1)C(=O)N1CCOCC1)c1cccc(Br)c1	none (no result: FGF22 binding, ERp5 block, S100A4 inh HTS, ERAP1 inh)
Nc1cc(-c2ccncc2)c[nH]c1=O	S100A4 inh HTS 152!
CCOc1ccc(CCN2C(=O)C(=O)N([C@@H](CC(C)C)CN3CCC[C@H]3CN3C(=O)C(=O)NC[C@@H]3Cc3ccc(O)cc3)C[C@@H]2Cc2ccccc2)cc1	FGF22 binding 43.3 (no result: PDI inh)
O=C(CSc1ncn[nH]1)NN(c1ccccc1)c1ccccc1	FGF22 binding 43.7
COc1cc(C)c(/C=C(\C#N)C(=O)Nc2cccc(C)c2)cc1C(C)C	FGF22 binding 43.7
CCOc1ccc(CN(C)CC(=O)Nc2cc(OC)c([N+](=O)[O-])cc2C)cc1	none
O=C(/C=C/c1ccc(S(=O)(=O)N2CCOCC2)cc1)NC(=S)Nc1ccc(Cl)cc1Cl	FGF22 binding 43
CC(=O)c1cc(C)c(OCc2cn(CC(=O)c3ccc(O)cc3)nn2)c(C)c1	none
Cc1nnc(NCc2ccncc2)c2ccccc12	none (no result: FGF22 binding, ERp5 block, S100A4 inh HTS, ERAP1 inh)
Cc1[nH]c2ccccc2c1SCC(=O)NC1CCCCC1	none
O=C(NC1CCCCCC1)C(=O)NC1CCCC1	none (no result: FGF22 binding, ERp5 block, S100A4 inh HTS, ERAP1 inh)
O=C(NC(Cc1c[nH]c2ccccc12)C(=O)O)c1ccccc1 (configuration not stated)	none (no result: FGF22 binding, ERp5 block, S100A4 inh HTS, ERAP1 inh)
CN(C)C(=O)c1cccc(-c2ccc3n(c2=O)C[C@H]2[C@H](CO)[C@@H](C(=O)NCC4CC4)N[C@@H]32)c1	none (no result: PDI inh)
CCCCc1nc(SCCN2CCOCC2)c2c(=O)n(C)c(=O)n(C)c2n1	FGF22 binding 43
C/C(=N\NC(=O)COc1ccc(C)cc1Br)c1cc([N+](=O)[O-])cs1	FGF22 binding 43
CO[C@@H](CN(C)Cc1ccc(-c2ccccn2)cc1)[C@H](C)CN(C(=O)Nc1ccc(F)cc1)[C@H](C)CO	FGF22 binding 8.2 (no result: PDI inh)
O=C(CCNc1n[nH]c(=O)[nH]c1=O)N/N=C/c1ccccc1Br	FGF22 binding 44
CCSc1nnc(-c2ccncc2)n1Cc1ccccc1	none (no result: FGF22 binding, ERp5 block, S100A4 inh HTS, ERAP1 inh)
NC(=O)c1nsc(C(=O)N(Cc2cccnc2)C(C(=O)NC2CCCCC2)c2ccc(F)cc2)c1N (configuration not stated)	none
COc1ccc(NC(=O)c2cccc(S(=O)(=O)N3CCc4ccccc43)c2)c(OC)c1	FGF22 binding 44
Cc1ccc(S(=O)(=O)N(C)C[C@H]2OCCCC[C@H](C)Oc3ccc(NS(C)(=O)=O)cc3C(=O)N([C@H](C)CO)C[C@H]2C)cc1	none (no result: PDI inh)
Cc1ccc(NC(=O)CN2C(=O)S/C(=C/c3ccc(-c4cc(C(=O)O)ccc4C)o3)C2=O)cc1C	none (no result: FGF22 binding, ERp5 block, S100A4 inh HTS, ERAP1 inh)
Cc1ccc(S(=O)(=O)NCC[C@@H]2CC[C@H](NC(=O)c3cccnc3)[C@H](CO)O2)cc1	none (no result: PDI inh)
N#CCCN(CCC#N)C(=O)C1c2ccccc2Oc2ccccc21	S100A4 inh HTS 131
